# ChEMBL document CHEMBL3797138, “Discovery of a Selective and Potent Inhibitor of Mitogen-Activated Protein Kinase-Interacting Kinases 1 and 2 (MNK1/2) Utilizing Structure-Based Drug Design” (J Med Chem, 2016)
# What was measured:
# [1] = Antiproliferative activity against luciferase expressing human KMS11 cells after 5 days by CellTiter-Glo luminescent assay; type: functional, cell-based; conditions: KMS-11, 120 h
# Procedure, shortened: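 KMS11-luc cells seeded at 2500 cells/well; compounds added 2 h after seeding, then incubated 5 days at 37 °C, 5% CO2. CellTiter-Glo added in equal volume, shaken 2 min, kept 10 min dark at room temperature, and luminescence read. EC50 fitted from % inhibition versus concentration (µM) with a four-parameter equation.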
# [2] = target: MAP kinase-interacting serine/threonine-protein kinase 1/2 (Homo sapiens, UniProt Q9HBH9+Q9BUB5); experiment: Inhibition of MNK1/2 in human KMS11-luc cells assessed as inhibition of EIF4E phosphorylation at S209 after 3 hrs by quantitative electrochemiluminescence assay; type: cell-based
# Procedure, shortened: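 KMS11-luc cells seeded at 300,000 cells/well and exposed to compounds for 3 h at 37 °C, 5% CO2, then lysed in well with Triton-based buffer. Lysate captured overnight at 4 °C on blocked ECL plates. Detection: anti-phospho-EIF4E (S209) antibody 1:200 plus sulfo-tag goat anti-rabbit 1:400, 2 h at room temperature, electrochemiluminescence read. Phospho-EIF4E signal normalized to total YB1 for EC50.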
# [3] = Solubility of the compound at pH 7.4 by high throughput assay; conditions: buffer
# [4] = Apparent permeability across apical to basolateral side in human Caco2 cells; conditions: Caco-2
# [5] = target: MAP kinase-interacting serine/threonine-protein kinase 2 (Homo sapiens, UniProt Q9HBH9); experiment: Inhibition of N-terminal 6His-tagged recombinant human full length wild type MNK2b using biotin-SGSGKRREILSRRPSYR-NH2 as substrate after 1 hr by HTRF assay
# Procedure, shortened: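 Commercial full-length wild-type MNK2b at 1 nM final, with biotin-crebtide 200 nM and ATP 200 µM. Buffer: 50 mM Hepes pH 7.5, 5 mM MgCl2, 0.05% BSA, 0.01% Tween-20, 1 mM DTT, 2.5% DMSO. Stop/detection buffer: 20 mM EDTA, 0.1% BSA, 0.4 M KF, with Eu-anti-phospho-creb antibody 0.23 nM and SA-XL665 50 nM. Developed overnight in the dark at room temperature; HTRF read, excitation 320 nm, emission 665 nm.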
# [6] = Lipophilicity, log D of the compound at pH 7.4; conditions: buffer
# [7] = target: Cyclin-dependent kinase 2 (Homo sapiens, UniProt P24941); experiment: Inhibition of CDK2 (unknown origin)
# [8] = target: MAP kinase-interacting serine/threonine-protein kinase 1 (Homo sapiens, UniProt Q9BUB5); experiment: Inhibition of ERK2-activated full length wild type MNK1a (unknown origin) using biotin-SGSGKRREILSRRPSYR-NH2 as substrate after 2 hrs by HTRF assay
# Procedure, shortened: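 In-house full-length MNK1a (0.5 nM final) activated by full-length ERK2 (0.5 nM final). Biotin-crebtide 200 nM and ATP 200 µM. Buffer: 50 mM Hepes pH 7.5, 5 mM MgCl2, 0.05% BSA, 0.01% Tween-20, 1 mM DTT, 2.5% DMSO. Reaction run 2 h, then stopped with EDTA/KF buffer holding Eu-anti-phospho-creb (0.23 nM) and streptavidin-XL665 (50 nM). Read by HTRF after overnight development in the dark.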
# [9] = target: Cyclin-dependent kinase 1 (Homo sapiens, UniProt P06493); experiment: Inhibition of CDK1 (unknown origin)
# [10] = Efflux ratio of apparent permeability across basolateral to apical side over apical to basolateral side in human Caco2 cells; conditions: Caco-2
# [11] = target: Rho-associated protein kinase 2 (Homo sapiens, UniProt O75116); experiment: Inhibition of ROCK2 (unknown origin)
# [12] = target: Cyclin-dependent kinase 9 (Homo sapiens, UniProt P50750); experiment: Inhibition of CDK9 (unknown origin)
# [13] = Inhibition of CYP450 (unknown origin); type: ADME, Homo sapiens
# [14] = target: T1, Receptor-type tyrosine-protein kinase FLT3 (Homo sapiens, UniProt P36888); experiment: Inhibition of FLT3 (unknown origin)
# T1 sequence (P36888 whole entry): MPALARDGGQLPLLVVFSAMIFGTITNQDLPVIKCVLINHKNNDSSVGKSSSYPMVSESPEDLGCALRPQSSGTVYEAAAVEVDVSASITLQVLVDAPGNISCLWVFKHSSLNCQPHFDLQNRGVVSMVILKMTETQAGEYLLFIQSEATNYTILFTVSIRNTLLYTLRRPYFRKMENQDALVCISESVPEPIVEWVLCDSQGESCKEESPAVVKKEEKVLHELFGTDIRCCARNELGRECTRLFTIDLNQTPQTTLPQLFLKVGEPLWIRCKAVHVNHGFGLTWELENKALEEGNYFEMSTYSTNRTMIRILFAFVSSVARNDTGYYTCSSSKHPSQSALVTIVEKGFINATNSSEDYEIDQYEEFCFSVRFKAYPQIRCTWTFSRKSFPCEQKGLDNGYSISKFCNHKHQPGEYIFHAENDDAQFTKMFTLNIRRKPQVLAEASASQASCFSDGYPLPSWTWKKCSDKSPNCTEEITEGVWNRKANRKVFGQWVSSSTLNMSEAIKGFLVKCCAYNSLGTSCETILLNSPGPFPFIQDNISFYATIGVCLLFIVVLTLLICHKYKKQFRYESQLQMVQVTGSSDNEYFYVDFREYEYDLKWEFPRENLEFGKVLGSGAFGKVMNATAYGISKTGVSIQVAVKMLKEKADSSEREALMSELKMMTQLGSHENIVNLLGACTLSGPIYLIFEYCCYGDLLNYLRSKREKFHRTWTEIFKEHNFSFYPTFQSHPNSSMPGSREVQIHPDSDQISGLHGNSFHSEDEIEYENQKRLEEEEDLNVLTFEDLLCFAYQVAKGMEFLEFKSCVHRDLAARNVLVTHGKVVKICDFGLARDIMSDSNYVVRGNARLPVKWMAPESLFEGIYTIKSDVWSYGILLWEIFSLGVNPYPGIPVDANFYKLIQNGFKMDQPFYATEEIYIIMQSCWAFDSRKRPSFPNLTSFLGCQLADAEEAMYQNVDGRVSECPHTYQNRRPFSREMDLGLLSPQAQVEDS
# [15] = Intrinsic clearance in rat liver microsomes; type: ADME
# [16] = target: Calcium/calmodulin-dependent protein kinase type II subunit delta (Homo sapiens, UniProt Q13557); experiment: Inhibition of CAMK2D (unknown origin)
# [17] = target: Serine/threonine-protein kinase pim-2 (Homo sapiens, UniProt Q9P1W9); experiment: Inhibition of PIM2 (unknown origin)
# [18] = Hepatic extraction ratio in rat liver microsomes; type: ADME; conditions: read-out: ERH
# Sequence of Cyclin-dependent kinase 1 (P06493 whole entry): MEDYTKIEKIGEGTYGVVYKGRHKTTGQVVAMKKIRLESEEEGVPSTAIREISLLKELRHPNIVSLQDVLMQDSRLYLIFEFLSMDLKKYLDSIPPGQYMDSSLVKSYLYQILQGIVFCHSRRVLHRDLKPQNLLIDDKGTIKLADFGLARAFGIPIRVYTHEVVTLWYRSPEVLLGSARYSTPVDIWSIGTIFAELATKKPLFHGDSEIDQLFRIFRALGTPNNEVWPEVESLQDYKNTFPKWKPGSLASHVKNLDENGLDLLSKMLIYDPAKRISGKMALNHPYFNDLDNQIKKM
# Sequence of MAP kinase-interacting serine/threonine-protein kinase 2 (Q9HBH9 whole entry): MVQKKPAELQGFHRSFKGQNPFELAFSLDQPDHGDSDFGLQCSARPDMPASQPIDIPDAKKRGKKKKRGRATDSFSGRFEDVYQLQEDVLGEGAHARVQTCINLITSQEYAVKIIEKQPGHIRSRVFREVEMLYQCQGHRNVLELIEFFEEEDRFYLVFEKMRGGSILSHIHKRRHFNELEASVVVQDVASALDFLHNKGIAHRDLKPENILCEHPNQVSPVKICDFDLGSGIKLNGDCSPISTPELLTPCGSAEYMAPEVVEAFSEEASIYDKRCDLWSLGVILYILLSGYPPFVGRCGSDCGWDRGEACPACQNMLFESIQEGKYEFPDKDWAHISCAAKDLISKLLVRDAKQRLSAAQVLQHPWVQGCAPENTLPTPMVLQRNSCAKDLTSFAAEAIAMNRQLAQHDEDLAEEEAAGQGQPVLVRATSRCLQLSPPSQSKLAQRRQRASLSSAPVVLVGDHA
# Sequence of MAP kinase-interacting serine/threonine-protein kinase 1 (Q9BUB5 whole entry): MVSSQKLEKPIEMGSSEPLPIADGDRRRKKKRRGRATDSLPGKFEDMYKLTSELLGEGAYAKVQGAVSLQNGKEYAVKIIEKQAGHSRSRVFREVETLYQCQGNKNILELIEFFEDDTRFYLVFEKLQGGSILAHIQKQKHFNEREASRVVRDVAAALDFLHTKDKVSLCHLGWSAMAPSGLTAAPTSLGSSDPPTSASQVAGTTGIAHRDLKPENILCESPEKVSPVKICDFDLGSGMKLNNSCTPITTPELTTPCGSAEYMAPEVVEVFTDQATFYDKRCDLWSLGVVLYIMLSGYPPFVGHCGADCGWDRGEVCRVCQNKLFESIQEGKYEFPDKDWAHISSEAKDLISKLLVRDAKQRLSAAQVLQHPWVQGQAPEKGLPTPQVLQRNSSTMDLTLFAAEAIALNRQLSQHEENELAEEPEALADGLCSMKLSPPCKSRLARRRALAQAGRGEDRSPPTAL
# Sequence of Rho-associated protein kinase 2 (O75116 whole entry): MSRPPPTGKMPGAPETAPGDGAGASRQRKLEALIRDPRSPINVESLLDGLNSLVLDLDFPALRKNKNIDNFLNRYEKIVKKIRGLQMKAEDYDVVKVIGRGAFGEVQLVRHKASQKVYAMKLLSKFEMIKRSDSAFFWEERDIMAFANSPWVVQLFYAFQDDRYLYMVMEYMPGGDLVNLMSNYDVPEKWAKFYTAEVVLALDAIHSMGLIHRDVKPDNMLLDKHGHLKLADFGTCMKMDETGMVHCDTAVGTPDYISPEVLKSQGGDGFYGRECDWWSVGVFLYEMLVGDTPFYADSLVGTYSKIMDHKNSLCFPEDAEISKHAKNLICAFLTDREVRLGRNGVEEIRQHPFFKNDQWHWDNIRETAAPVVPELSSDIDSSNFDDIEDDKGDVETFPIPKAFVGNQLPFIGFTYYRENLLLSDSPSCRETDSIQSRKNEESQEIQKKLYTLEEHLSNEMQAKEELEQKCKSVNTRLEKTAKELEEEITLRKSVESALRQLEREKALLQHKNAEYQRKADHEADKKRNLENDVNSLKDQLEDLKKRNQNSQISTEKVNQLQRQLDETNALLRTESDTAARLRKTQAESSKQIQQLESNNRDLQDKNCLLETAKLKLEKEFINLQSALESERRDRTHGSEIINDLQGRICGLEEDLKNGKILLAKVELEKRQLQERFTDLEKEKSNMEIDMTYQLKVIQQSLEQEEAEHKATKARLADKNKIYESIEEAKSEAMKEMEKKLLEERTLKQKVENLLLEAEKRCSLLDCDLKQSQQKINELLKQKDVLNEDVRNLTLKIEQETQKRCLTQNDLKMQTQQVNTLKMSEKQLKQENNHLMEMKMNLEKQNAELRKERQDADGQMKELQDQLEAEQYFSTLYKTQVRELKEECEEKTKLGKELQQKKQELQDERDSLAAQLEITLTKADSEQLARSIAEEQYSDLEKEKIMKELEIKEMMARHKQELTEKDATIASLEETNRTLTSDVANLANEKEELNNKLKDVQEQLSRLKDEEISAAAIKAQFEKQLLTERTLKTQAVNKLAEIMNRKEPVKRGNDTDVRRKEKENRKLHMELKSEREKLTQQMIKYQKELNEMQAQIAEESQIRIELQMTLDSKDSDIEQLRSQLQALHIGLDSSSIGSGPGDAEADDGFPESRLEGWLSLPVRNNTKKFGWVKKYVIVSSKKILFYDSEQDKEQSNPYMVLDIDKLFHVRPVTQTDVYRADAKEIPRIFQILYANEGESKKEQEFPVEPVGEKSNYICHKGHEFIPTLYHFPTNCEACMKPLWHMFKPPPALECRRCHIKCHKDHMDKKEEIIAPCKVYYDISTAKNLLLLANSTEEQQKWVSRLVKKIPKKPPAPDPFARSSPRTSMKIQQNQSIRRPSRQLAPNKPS
# Sequence of Calcium/calmodulin-dependent protein kinase type II subunit delta (Q13557 whole entry): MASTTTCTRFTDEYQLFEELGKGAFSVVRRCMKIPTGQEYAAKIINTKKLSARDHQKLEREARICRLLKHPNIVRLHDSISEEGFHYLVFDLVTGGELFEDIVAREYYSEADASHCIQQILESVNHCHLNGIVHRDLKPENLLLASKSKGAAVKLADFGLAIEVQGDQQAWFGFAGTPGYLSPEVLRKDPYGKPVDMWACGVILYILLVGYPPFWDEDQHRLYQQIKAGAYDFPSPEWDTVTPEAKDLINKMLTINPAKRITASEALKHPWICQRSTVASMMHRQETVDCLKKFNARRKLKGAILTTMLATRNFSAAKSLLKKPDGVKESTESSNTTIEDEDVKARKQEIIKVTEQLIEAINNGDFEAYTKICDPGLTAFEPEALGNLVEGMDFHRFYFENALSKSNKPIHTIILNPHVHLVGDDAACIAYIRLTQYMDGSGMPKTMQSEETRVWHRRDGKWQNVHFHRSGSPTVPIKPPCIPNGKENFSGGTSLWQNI
# Sequence of Cyclin-dependent kinase 9 (P50750 whole entry): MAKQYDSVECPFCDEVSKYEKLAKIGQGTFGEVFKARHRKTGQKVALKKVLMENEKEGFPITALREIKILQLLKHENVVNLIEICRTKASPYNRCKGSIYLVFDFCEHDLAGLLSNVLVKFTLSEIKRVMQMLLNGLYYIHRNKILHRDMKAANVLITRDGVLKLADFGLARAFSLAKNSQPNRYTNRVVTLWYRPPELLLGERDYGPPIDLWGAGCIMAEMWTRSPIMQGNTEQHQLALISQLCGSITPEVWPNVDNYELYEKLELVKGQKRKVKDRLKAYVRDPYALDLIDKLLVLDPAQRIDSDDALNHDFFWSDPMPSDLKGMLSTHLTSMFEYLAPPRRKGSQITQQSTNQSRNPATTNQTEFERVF
# Sequence of Serine/threonine-protein kinase pim-2 (Q9P1W9 whole entry): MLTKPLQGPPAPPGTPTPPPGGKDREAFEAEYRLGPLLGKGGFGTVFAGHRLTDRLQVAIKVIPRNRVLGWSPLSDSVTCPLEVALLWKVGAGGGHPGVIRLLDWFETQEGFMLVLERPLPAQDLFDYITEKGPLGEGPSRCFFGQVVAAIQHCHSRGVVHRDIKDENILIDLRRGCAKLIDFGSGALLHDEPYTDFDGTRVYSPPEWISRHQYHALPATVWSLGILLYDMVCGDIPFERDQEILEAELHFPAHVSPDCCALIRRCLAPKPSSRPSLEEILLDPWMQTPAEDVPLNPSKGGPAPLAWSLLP
EC50 [2] [nM],solubility [3] [µM],Papp A→B [4] [×10⁻⁶ cm/s],IC50 [5] [nM],logD [6],IC50 [7] [nM],IC50 [8] [nM],IC50 [9] [nM],efflux ratio [10],IC50 [11] [nM],IC50 [12] [nM],IC50 [13] [nM],IC50 [14] [nM],CLint [15] [µL/min/mg],IC50 [16] [nM],IC50 [17] [nM],hepatic extraction ratio [18],SMILES,EC50 [1] [nM]
,,,,,,,,,,,,,,,,,CC(=O)C1=C(O)C=C2Oc3c(C(N)=O)c(O)cc(O)c3[C@]2(C)C1=O,> 10000
50,70,0.7,20,1.9,11000,80,1700,87,,,,,,,,,CN(C)C(=O)c1cccc(-c2cnc(N)c(-c3nc4cccc(N5CCNCC5)c4[nH]3)n2)c1,
5,254,9,1,1.1,1400,2,500,2.3,,,,,,,,,CN(C)C(=O)c1cccc(-c2cnc(N)c(-c3nc4cccc(N5CCNCC5)c4n3C)n2)c1,
,,,34,4.2,5700,36,1000,,,,,,,,,,CN(C)C(=O)c1cccc(-c2cnc(N)c(-c3nc4ccccc4[nH]3)c2)c1,
,,,720,> 4.2,1300,120,160,,,,,,,,,,Nc1ncc(-c2ccccc2)cc1-c1nc2ccccc2[nH]1,
0.6,220,5,3,1.9,> 25000,3,> 25000,5,370,> 25000,> 40000,280,32,690,730,0.54,C[C@H]1CN(c2cccc3nc(-c4nc(-c5cc(C(=O)N(C)C)ccn5)cnc4N)n(C)c23)CCN1,1700
,300,,900,3,25000,700,10000,,,,,,,,,,Nc1ncccc1-c1nc2ccccc2[nH]1,
3,,,0.7,,3400,1.5,1000,,,,,,,,,,C[C@H]1CN(c2cccc3nc(-c4nc(-c5cccc(C(=O)N(C)C)c5)cnc4N)n(C)c23)CCN1,
130,102,4,2,1.8,4000,4,1000,3.6,,,,,,,,,CN(C)C(=O)c1cccc(-c2cnc(N)c(-c3nc4cccc(N5CCNCC5)c4[nH]3)c2)c1,
